Laboratory results published in ChEMBL document CHEMBL4513216, “Probing the Open Global Health Chemical Diversity Library for Multistage-Active Starting Points for Next-Generation Antimalarials” (ACS Infect Dis, 2020).

Experiment: Toxicity liver stage against HepG2, at 10uM
Format: cell-based
Set-up: test concentration 10 uM, cell line HepG2-A16-CD81EGFP
Details: human, HepG2-A16-CD81EGFP cells; read-out: INHIBITION
In short: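 Uninfected HepG2-A16-CD81EGFP cells, 3 × 10^3 per well, 1536-well, plated on prespotted compound at 10 μM final, parasite-free screening media added to match infected plates; puromycin 10 μM positive, DMSO 0.5% negative; run in parallel with 48 h PbLuc assay at 37 °C, 5% CO2; viability by CellTiter-Glo luminescence, normalized to controls.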

| SMILES | cytotoxicity at 10 µM [%] |
| --- | --- |
| O=C(c1cc(CC2(NCc3ccccc3)COC2)no1)N1CCCCC1 | 1.14 |
| CS(=O)(=O)c1ccc2c(c1)nc1n2[C@@H](CNCc2cccnc2)COC1 | -2.68 |
| CN1C[C@@H]2CN(C(=O)C3CC=CC3)C[C@@H]2C1=O | -114 |
| O=C(C1CCOCC1)N1C[C@H](OCc2cccnc2)[C@H]2COC[C@H]21 | 1.99 |
| CCN(CC)CC1CN(Cc2c(C)noc2C)Cc2nccn2C1 (configuration not stated) | 2.37 |
| CC(=O)c1ccc(-n2ccc3nc(N4CCCC4)ncc3c2=O)cc1 | 1.45 |
| COCCNC(=O)c1nc(-c2ccc3cc[nH]c3c2)no1 | -0.208 |
| COc1ccccc1CNc1ncnc2c1NC(=O)CN2 | 11.3 |
| CC(=O)N1CCOC(c2c(C(=O)NC(C)(C)C)sc3ccccc23)C1 (configuration not stated) | 8 |
| Cc1ccc(C2CN(Cc3cccc4[nH]ccc34)CCO2)nc1 (configuration not stated) | -35.6 |
| Cn1ccc(C(=O)N2CCC(Cc3cnc4[nH]ccc4c3)C2)n1 (configuration not stated) | -5 |
| O=C(Nc1ccc(-c2csnn2)cc1)N1CCCC1 | -3.8 |
| O=C(NCCc1ccncc1)c1cccc(S(=O)(=O)NC2CC2)c1 | -151 |
| CN(C)c1ncccc1CNC(=O)CCNc1ncccn1 | -2.22 |
| O=C(Cn1cncn1)NCC1CCN(Cc2ccccc2Cl)CC1 | -3.84 |
| NC(=O)C1CCN(c2ccc(C(=O)N3CCc4ccccc43)cn2)C1 (configuration not stated) | -1.29 |
| CNC(=O)c1cccnc1NCCOc1ccccc1 | -4 |
| COCCNC1(c2ccc(Cl)cc2)CCOCC1 | 7.06 |
| CC(NC(=O)c1cccc(CN2CCN(C)CC2)c1)c1ccccn1 (configuration not stated) | -13.5 |
| CN(Cc1cc(Br)cn1C)C(=O)c1ccsc1 | -10 |
| CN(CCC#N)C(=O)CN1CCCC1c1cccs1 (configuration not stated) | -8.83 |

| SMILES | cytotoxicity at 10 µM [%] |
| --- | --- |
| COCCNC(=O)c1cc(OC)ccc1Br | -4.2 |
| O=C(NCc1ccccc1CO)Nc1ccc2c(c1)CCC2 | 3.09 |
| N#CCCN(CCC#N)C(=O)c1ccc(OCC2CC2)cc1 | -10.8 |
| O=C1CN(CCCNC(=O)Nc2ccccn2)CCN1 | -10.1 |
| NC(=O)N1CCCC(C(=O)NCc2ccccc2OC(F)(F)F)C1 (configuration not stated) | 1.01 |
| CC(C)c1nccn1C1CCCN(C(=O)c2ccn(C)c(=O)c2)C1 (configuration not stated) | 7.35 |
| CCN(CC(F)(F)F)C(=O)C1CCCN(Cc2nc(C)c(C)o2)C1 (configuration not stated) | -4.05 |
| O=C(NCCN1CCOCC1)c1cc(Cl)c2c(c1)OCCCO2 | -5.29 |
| CC(C)Cc1ccc(C(=O)Cn2cnnc2[S+](C)[O-])cc1 (configuration not stated) | -7.08 |
| Cc1cc(NC(=O)NCCc2ccc3c(c2)OCCO3)n(C)n1 | -0.838 |
| Cc1cc(N(C)C)nc(N2CCN(Cc3nccn3C)CC2)n1 | -4.05 |
| CSc1ccc(NC(=O)NCC2CCCO2)cc1F (configuration not stated) | -7.81 |
| O=c1c2cccnc2cnn1CC(O)c1cccc(Cl)c1 (configuration not stated) | -10.2 |
| CC(C)Cn1ncc2cc(C(=O)N(C)CCc3ccccc3)cnc21 | -3.42 |
| Cc1occc1C(=O)N1CCC(C(O)c2ccc(F)cc2)CC1 (configuration not stated) | -2.69 |
| CN(c1ccc(OCc2cnc(Cl)s2)cc1)S(C)(=O)=O | 0.867 |
| CN1CCN(c2ccc(NC(=O)c3ccccn3)c(C(F)(F)F)c2)CC1 | 0.753 |
| OCCN1CCN(CC(O)c2cc(Cl)ccc2Cl)CC1 (configuration not stated) | -3.03 |
| Cc1ccc(NC(=O)N2CCCC(O)C2)c(Br)c1 (configuration not stated) | 7.72 |
| CNC(=O)c1cnc(/C=C/c2cc(OC)cc(OC)c2)s1 | -19.6 |
| Cc1nc(C2(NCC(=O)NCCc3cccs3)CCCC2)no1 | -2.18 |

| SMILES | cytotoxicity at 10 µM [%] |
| --- | --- |
| COc1ncccc1C(=O)NCC1Cc2ccccc2O1 (configuration not stated) | -13.4 |
| Cc1ccsc1CCNC(=O)CCC(=O)NC1CCCC1 | -2.98 |
| Cn1nnnc1SCCNC(=O)C1CCN(C(=O)C2CC2)CC1 | -5.95 |
| CC(=O)NCCNC(=O)c1cnc2c(c1)nc(-c1ccccc1Cl)n2C | 4.99 |
| CC(CNC(=O)c1cc(Cn2cnc3ccccc32)[nH]n1)N1CCCC1 (configuration not stated) | -4.62 |
| Cc1ccc2[nH]c(CN(C)c3cc(CN)nc(C)n3)nc2c1 | 1.69 |
| COc1ccccc1[C@@H]1CN(Cc2csc(C(C)=O)c2)C[C@H]1C(=O)O | -4.75 |
| O=C(c1cc(-c2ccco2)nc2c(Cl)cccc12)N1C[C@H]2CNC[C@H]2C1 | -4.23 |
| Cn1cc(C#N)cc1C(=O)N1CCC2(CCCN(CC3CCC3)C2=O)C1 (configuration not stated) | -4.3 |
| CC1(CNS(=O)(=O)c2cccc(C(=O)N3CCSCC3)c2)COC1 | -6.69 |
| O=C(O)[C@H]1C[C@H](C(=O)NCc2ccncc2)CN(CCC(F)(F)F)C1 | -142 |
| O=C1CCCN1CCc1noc(-c2ccc(Cl)cc2)n1 | 7.9 |
| CCc1ccc(CN2C[C@@H](C(=O)O)[C@H](c3ccccc3OC)C2)o1 | -13.9 |
| O=C(CCc1cc(O)no1)N1CCCC(COc2ccccc2F)C1 (configuration not stated) | 0.296 |
| O=C1NCCCC[C@@H]1Nc1ccc(-c2nc(C3CC3)no2)cn1 | 2.87 |
| CN(C)CCNC(=O)c1ccc(OC2CCN(C(=O)CO)CC2)c(Cl)c1 | -2.43 |
| CCCOc1ccc(OCCN2CCOCS2(=O)=O)cc1 | 5.56 |
| CCc1ccccc1OC1CN(C(=O)CN(C)Cc2cccnc2)C1 | 1.61 |
| CC[C@@]1(O)CCN(C(=O)c2ccc(-c3cccc(F)c3)cc2)C[C@H]1O | -5.68 |
| CCNC(=O)[C@@H]1C[C@H](NC(=O)c2ccccc2C#N)CN1CCCSC | -12.7 |
| CCc1ccc(C(=O)NCCNc2ncccn2)cc1 | 0.364 |

| SMILES | cytotoxicity at 10 µM [%] |
| --- | --- |
| CCc1nc(CN2CCN(C(=O)c3cncnc3CC)CC2)cs1 | -11.4 |
| O=C(CN1CC(n2cccn2)C1)NCCC1=CCCCC1 | -8.25 |
| O=C(CN1CCCCC1Cn1cncn1)NCCc1ccsc1 (configuration not stated) | -6.19 |
| Cc1nc(C)n(CC2CCCN2CCOc2ccccc2F)n1 (configuration not stated) | -3.21 |
| Cc1cnn(CC(C)NCc2ccc(OCc3noc(C)n3)cc2)c1 (configuration not stated) | 1.16 |
| Cc1csc(CNC(=O)NCc2ccc3c(c2)OCCO3)n1 | -5.52 |
| Cc1cccc(CS(=O)(=O)CC(=O)N(C)Cc2ccccc2F)c1 | -2.71 |
| NC(Cc1nc(-c2ccccc2)no1)c1ccccc1 (configuration not stated) | -5.08 |
| Cn1ccnc1CN1CCc2ncnc(N3CCCC3)c2CC1 | -142 |
| COCc1nn(C(C)C)c2c1CCN(Cc1ccoc1)C2 | 3.33 |
| CO[C@@H]1CCN(C2CCOCC2)C[C@@H]1Cc1ccccc1 | -4.87 |
| c1csc(CN2CCC3(CCCN(c4nncs4)C3)C2)n1 (configuration not stated) | -144 |
| Cc1ccc2c(n1)N(CCn1cccn1)CCN(C1CCOCC1)C2 | -2.83 |
| Cn1cccc1C(=O)N1CCCCC12CC(=O)N(c1cccnc1)C2 (configuration not stated) | -1.91 |
| CN1CCN(C(=O)c2ncn3c2CN(C)S(=O)(=O)c2ccccc2-3)CC1 | -153 |
| c1csc(N2[C@H](Cn3cncn3)C[C@@H]3CNCC[C@@H]32)n1 | -142 |
| CCN1CC2(CNCCN(C(=O)Nc3ccccc3)C2)CC1=O (configuration not stated) | 0.346 |
| Cc1noc(C)c1CN1C(=O)[C@@H]2CC[C@H]1CN(Cc1cccc(O)c1)C2 | 4.42 |
| CCn1cc(-n2cc3nc(N4CCC(C)CC4)[nH]cc-3c2=O)cn1 | 6.97 |
